Source: PubChem BioAssay (Johns Hopkins Ion Channel Center)
Shown are actives, neighbours in structure and some others; about 3.7% of the full set was active somewhere.
KCNQ1 act – potentiates or activates the human KCNQ1 potassium channel; CHO-K1 KCNQ1, thallium flux FluxOR fluorescence; hits give high values; B-score at 10 µM; 310,000 compounds, 0.35% hits; AID 2648;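 active means fluorescence ratio B-score, a plate-corrected score, at least three library SD, with initial intensity B-score within 5 SD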
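assay system = KCNQ1-transfected CHO-K1 cells | medium = assay buffer with matched DMSO | probe or stimulus = depolarizing K+/Tl+ stimulus, K2SO4 and Tl2SO4 each 12.5 mM in 5x stock | dosing = single dose | incubation = dye 90 min, compound 20 min, room temperature | detection = kinetic FluxOR fluorescence, 10 s baseline plus 110 s post-stimulus | evaluation = ratio B score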
KCNK3 block – human KCNK3 channel inhibition, primary screen; O14649; CHO-KCNK3 thallium flux, FluxOR fluorescence; hits give low values; 340,000 compounds, 0.84% hits; B-score at 10 µM; AID 602410;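 active means B-score under library mean minus 4 SD, starting fluorescence ratio at most library mean plus 5 SD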;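 further: more negative B-score means stronger inhibition of thallium flux through KCNK3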
Target sequence (O14649 whole entry, looked up): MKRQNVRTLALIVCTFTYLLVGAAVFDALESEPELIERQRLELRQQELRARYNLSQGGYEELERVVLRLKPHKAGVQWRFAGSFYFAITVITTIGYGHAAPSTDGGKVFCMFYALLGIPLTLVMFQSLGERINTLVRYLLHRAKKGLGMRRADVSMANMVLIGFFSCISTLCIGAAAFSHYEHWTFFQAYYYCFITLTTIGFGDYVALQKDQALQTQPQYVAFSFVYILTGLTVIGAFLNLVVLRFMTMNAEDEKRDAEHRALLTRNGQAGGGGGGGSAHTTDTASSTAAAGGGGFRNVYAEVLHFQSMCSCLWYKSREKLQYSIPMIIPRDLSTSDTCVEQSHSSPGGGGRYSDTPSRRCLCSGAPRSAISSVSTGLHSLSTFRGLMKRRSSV
KCNK9 block – inhibitors of human KCNK9 two-pore domain potassium channel; HEK293 KCNK9, FluxOR thallium flux fluorescence; hits give low values; 310,000 compounds, 1.2% hits; AID 488922; B-score at 10 µM; Q9NPC2;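 active means ratio B-score over 3 SD below the library mean, with starting fluorescence within 5 SD of its mean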;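 further: negative B-score means less thallium flux so channel inhibition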
Target sequence (Q9NPC2 whole entry, looked up, the tested form may be a part): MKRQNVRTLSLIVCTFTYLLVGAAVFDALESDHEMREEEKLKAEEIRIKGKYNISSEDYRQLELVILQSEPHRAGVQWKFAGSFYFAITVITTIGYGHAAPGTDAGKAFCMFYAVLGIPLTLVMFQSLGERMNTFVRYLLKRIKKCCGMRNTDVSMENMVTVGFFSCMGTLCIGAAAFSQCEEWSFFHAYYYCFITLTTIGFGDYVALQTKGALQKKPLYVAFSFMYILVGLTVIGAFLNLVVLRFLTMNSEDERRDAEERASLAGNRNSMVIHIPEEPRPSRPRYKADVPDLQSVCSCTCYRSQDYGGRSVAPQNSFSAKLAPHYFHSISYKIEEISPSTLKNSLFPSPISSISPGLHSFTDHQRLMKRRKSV
KCNQ1 block – blocks the human KCNQ1 potassium channel; P51787; CHO-K1 KCNQ1, FluxOR thallium flux fluorescence; hits give high values; B-score at 10 µM; 310,000 compounds, 1.3% hits; AID 2642;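 active means compounds whose thallium flux B-score, printed positive for inhibition, exceeds three library SD while starting fluorescence stays within three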;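 further: channel opened by potassium depolarization with thallium stimulus after 20 min compound exposure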
Kir21 block – inhibitors of mouse Kir2.1 inward-rectifier potassium channel; HEK293-Kir2.1, FluxOR thallium flux fluorescence; hits give low values; B-score at 10 µM; 310,000 compounds, 0.85% hits;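 active means fluorescence ratio B-score at or below minus 3 SD of library scores, with starting-brightness B-score within 2 SD, cut at about -4.2 in these data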;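 further: channel flux triggered by added potassium and thallium sulfate stimulus; B-score of peak minus minimum fluorescence over baseline after thallium stimulus; more negative B-score means stronger Kir2.1 block with less thallium influx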
hERG protect – compounds protecting human hERG from proarrhythmic drug block. 310,000 compounds, 0.51% hits. CHO-hERG, FluxOR thallium flux, dofetilide IC70 present. activation (rescue from dofetilide block), less the hit threshold, % at 10 µM;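 active means activation above the mean of controls blocked by dofetilide plus 5 SD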;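 further: thallium influx through hERG after potassium depolarization seen as dye fluorescence rise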
KCNQ1 block val – confirmation of human KCNQ1 potassium channel inhibitors; shares compounds with KCNQ1 block; KCNQ1 cell line, FluxOR thallium flux fluorescence; inhibition, % at 10 µM; 1,600 compounds, 93% hits;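 active means primary screen active, with duplicate mean exceeding buffer control mean plus 3 SD of buffer wells, cut at about 28% in these data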;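 further: 0% = buffer control ratio and 100% = XE991 inhibitor control ratio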
CHO KCNQ1 ctr – activity in parental CHO cells lacking KCNQ1; shares compounds with KCNQ1 block; parental CHO-K1, FluxOR thallium flux fluorescence ratio; hits give low values; zero means no signal rise above baseline; fluorescence ratio (Tl flux) at 10 µM; 1,600 compounds, 21% hits;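 active means mean of duplicate thallium-flux fluorescence ratios in parental host cells more than 5 SD below the buffer control mean, cut at about 0.38 in these data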;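 further: ratio is peak minus minimum fluorescence divided by baseline fluorescence; actives read low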
KCNQ1 APC inh – confirmation of human KCNQ1 potassium channel inhibitors by electrophysiology. KCNQ1-CHO cells, automated patch clamp current. AID 624120. shares compounds with KCNQ1 block. calls only at 10 µM. 490 compounds, 20% hits;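 active means KCNQ1 current drop exceeding 3 SD of negative control wells, seen in both duplicate runs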;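 further: steady state current during a 2 s step from -80 to +40 mV; negative values mean current inhibition and positive values mean potentiation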
KCNQ2 inh – rat KCNQ2 inhibition in KCNQ1 inhibitor specificity screen. shares compounds with KCNQ1 block. KCNQ2 cells, FluxOR thallium flux fluorescence. inhibition, % at 10 µM. 1,600 compounds, 71% hits;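 active means mean percent inhibition of the KCNQ2 thallium signal more than 5 SD above the buffer-only control wells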;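 further: KCNQ2 expressed in CHO cells; 0% = buffer control wells and 100% = XE-991 inhibitor control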
KCNQ1-KCNE1 inh – selectivity of KCNQ1 inhibitors: inhibition of human KCNQ1/KCNE1 channel | shares compounds with KCNQ1 block | inhibition, % at 10 µM | 1,600 compounds, 77% hits | KCNQ1/KCNE1 cells, FluxOR thallium flux fluorescence;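 active means mean percent inhibition of duplicate wells above the buffer-only control mean plus 3 SD of those controls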;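 further: 0% = buffer only wells and 100% = XE-991 inhibitor control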
Starred values were filed as active, the others as inactive; i = inactive; nt = no result shown; + = active, no number.

SMILES	KCNQ1 act	KCNK3 block	KCNK9 block	KCNQ1 block	Kir21 block	hERG protect	KCNQ1 block val	CHO KCNQ1 ctr	KCNQ2 inh	KCNQ1-KCNE1 inh	others
Cc1ccc(Cl)cc1N1CCN(C(=O)c2cc3c(=O)[nH]c4ccccc4c3n2C)CC1	i	i	i	12*	-0.01	-30	110*	0.51	104%*	i	KCNQ1 APC inh=i
CC(C)CCN1C(=O)c2cccc3c(N)ccc(c23)C1=O	i	i	i	24*	-16	-42	+	0.0055*	i	i
COC(=O)c1cc(NC(=O)c2cccc(C(F)(F)F)c2)c(=O)oc1C	i	i	i	i	-0.84	-6	nt	nt	nt	nt
Cc1nc(N2CCN(c3ccccn3)CC2)c2c(C)c(C(=O)Nc3ccc(Br)cc3C)sc2n1	i	i	i	7*	-0.89	-13	82*	0.45	98%*	104%*
CCOc1ccc(OCCOCCOc2c(Cl)cccc2Cl)cc1	i	i	i	i	0.95	-13	nt	nt	nt	nt
COc1cccc(CNC(=O)c2ccc(CS(=O)c3ccccc3)o2)c1 (centres undefined)	i	i	i	i	-0.95	-5	nt	nt	nt	nt
COc1ccc(S(=O)(=O)Nc2ccccc2C(=O)Nc2nc(-c3ccc(F)cc3)cs2)cc1OC	i	i	i	9*	-0.82	-20	166*	0.32*	89%*	+
Cc1cccc(OCC(=O)Nc2ccc3c(c2)nc(CCN2CCN(C)CC2)n3C)c1	i	i	i	9*	-0.05	-5	0	0.5	i	i
Cc1ccc(NC(=S)Nc2ccc(OC(F)F)c(Cl)c2)cc1F	i	i	i	14*	0.39	-34	88*	0.49	i	i	KCNQ1 APC inh=i
CCc1cc(C(c2ccc(F)cc2)N2CCOCC2)c(NC(=O)c2ccccc2)s1 (centres undefined)	i	i	i	10*	1.2	-7	100*	0.37*	99%*	154%*
O=C(NNC(=O)c1c(O)c2ccccc2[nH]c1=O)c1ccccc1Br	i	i	i	i	1.6	-4	nt	nt	nt	nt
Cc1ccccc1OCC(=O)Nc1ccccc1-c1ccccc1	i	i	i	6*	-0.61	-9	128*	0.39	114%*	178%*	KCNQ1 APC inh=i
COc1ccc(CNC(=O)c2ccc3c(c2)N(C)CCS3)cc1	i	i	i	i	-0.8	-11	nt	nt	nt	nt
Cc1ccc(S(=O)(=O)NCC(=O)N(CC(=O)NC2CCCCC2)CC2CCCO2)cc1 (centres undefined)	i	i	i	i	0	-11	nt	nt	nt	nt
O=C(O)c1ccccc1NC(=O)c1cc(-c2ccccc2)nc2ccccc12	i	i	i	7*	1.5	-31	70*	0.48	82%*	120%*
O=C(c1ccccc1)c1ccc(OCCCCN2CCCCC2)cc1	i	i	i	i	-0.36	0	nt	nt	nt	nt
Cc1cc(S(=O)(=O)N2CCN(c3c(C)cccc3C)CC2)ccc1F	i	i	i	8*	2	-7	103*	0.39	81%*	136%*	KCNQ1 APC inh=i
Cc1cc(C(=O)CSc2ncnc3ccccc23)c(C)n1C1CC1	nt	i	nt	nt	nt	nt	nt	nt	nt	nt
Cc1ccc(Cl)c2c(N=Nc3ccccc3)c(O)[nH]c12	i	i	i	6*	-1	-5	148*	0.29*	i	i
Cn1ncc2c(N3CCC(Cc4ccccc4)CC3)ncnc21	i	i	i	i	0.61	-13	nt	nt	nt	nt
CCc1ccc(CNC(=O)c2cc3c(C)nc4ccccc4c3o2)cc1	i	i	i	8*	0.6	-20	140*	0.25*	113%*	+
O=C(NC1CCCCC1)N1CCSC1=Nc1ccccc1	i	i	i	10*	1.3	-20	103*	0.41	110%*	111%*	KCNQ1 APC inh=i
Cc1ccc(CNCC(O)(c2ccccc2)c2ccc(Cl)cc2)cc1 (centres undefined)	i	i	i	6*	-2.8	-34	116*	0.42	92%*	42%*	KCNQ1 APC inh=i
CN(c1ccc(C(=O)NCc2ccc3c(c2)OCO3)cc1)S(=O)(=O)c1ccccc1	i	i	i	i	-0.52	-12	nt	nt	nt	nt
O/C=c1\ccc2cccc3nc(C(F)(F)F)nc1c23	i	i	-7.6*	19*	-5.5	-8	140*	0.31*	i	i
SMILES	KCNQ1 act	KCNK3 block	KCNK9 block	KCNQ1 block	Kir21 block	hERG protect	KCNQ1 block val	CHO KCNQ1 ctr	KCNQ2 inh	KCNQ1-KCNE1 inh	others
CCC(C)Nc1nc(OC(C(F)(F)F)C(F)(F)F)nc(OC(C(F)(F)F)C(F)(F)F)n1 (centres undefined)	i	i	i	7*	0.22	-5	92*	0.4	102%*	90%*
Cc1cc(Cl)c(OCCCNCc2ccccc2)c(Br)c1	i	i	i	6*	-11	-23	37*	0.57	73%*	i
Cc1csc2ncnc(NC3CCN(Cc4ccccc4)CC3)c12	i	i	i	8*	-0.84	-17	26*	0.53	i	57%*
O=C(NC(=S)Nc1ccc(N2CCOCC2)cc1)c1cccs1	i	i	i	i	-0.53	0	nt	nt	nt	nt
Cc1cnc(C(=O)N(CC(C)C)c2c(N)n(CC(C)C)c(=O)[nH]c2=O)cn1	nt	i	nt	nt	nt	nt	nt	nt	nt	nt
O=C(CCSc1ccc(Cl)cc1)N1CCN(S(=O)(=O)c2ccccc2)CC1	nt	i	nt	nt	nt	nt	nt	nt	nt	nt
Cc1cc(C(F)F)nn1CC(=O)NCc1ccccc1F	i	i	i	i	0.71	0	nt	nt	nt	nt
O=C(CNC(=O)c1ccccc1Br)Nc1cccc(S(=O)(=O)Nc2ccccc2Cl)c1	nt	i	nt	nt	nt	nt	nt	nt	nt	nt
CCOC(=O)N1CCC(NC(=O)C2CCCN(S(C)(=O)=O)C2)CC1 (centres undefined)	i	i	i	i	1	-1	nt	nt	nt	nt
Cc1ccc2c(C)c(C(=O)N3CCCCC3CO)oc2c1C (centres undefined)	i	i	i	i	-1.6	-4	nt	nt	nt	nt
